Measurements: ChEMBL document CHEMBL3414451, “Discovery of a series of efficient, centrally efficacious BACE1 inhibitors through structure-based drug design” (J Med Chem, 2015)

What was measured:
[1] = Ratio of drug level in brain to plasma in CD1 mouse at 10 mg/kg, sc after 60 mins; assay type: ADME, organism-based; set-up: dose 10 mg/kg, route subcutaneous; conditions: brain and plasma, read-out: BPR
Outline: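 Plasma and brain exposures were measured in mice 60 min after 10 mg/kg subcutaneous dosing.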

[2] = Ratio of free drug level in brain to plasma in CD1 mouse at 10 mg/kg, sc; assay type: ADME, organism-based; set-up: dose 10 mg/kg, route subcutaneous; conditions: brain and plasma
Outline: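 Male CD-1 mice, 10 mg/kg sc in 5% DMSO/95% (0.5% methylcellulose). Plasma, brain and CSF were collected at 1, 4 and 7 h and analyzed by LC-MS/MS. Free fractions came from equilibrium dialysis.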

[3] = Ratio of free drug level in brain to plasma in dog; assay type: ADME, Canis lupus familiaris; conditions: brain and plasma

Kp at 1 h [1]	Kp uu [2]	Kp uu [3]	SMILES
3.51	1.2	–	NC1=N[C@@]2(c3ccc(F)cc3F)CO[C@@H](C(F)F)C[C@H]2CS1
9.2	1.42	0.78	NC1=N[C@@]2(c3ccc(F)cc3F)CO[C@@H](CF)C[C@H]2CS1
3.9	0.92	–	C[C@H]1C[C@H]2CSC(N)=N[C@@]2(c2ccc(F)cc2F)CO1
